A selection: hits, their analogues and other compounds. The true share with any hit is near 3.8%.
NPY2 pot ag = NPY-Y2 potentiators or agonists, primary screen, cell-based; cells expressing NPY-Y2, potentiator/agonist read-out; activation, % at 3.6 µM; 220,000 compounds, 0.45% hits; AID 1359, 2008; in the data active = activation above about 27%;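 also: cells stimulated with NPY near EC25 plus isoproterenol at EC100; 0% = vehicle plus submaximal agonist and 100% = vehicle plus saturating agonist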
Target sequence (P49146 whole entry, looked up): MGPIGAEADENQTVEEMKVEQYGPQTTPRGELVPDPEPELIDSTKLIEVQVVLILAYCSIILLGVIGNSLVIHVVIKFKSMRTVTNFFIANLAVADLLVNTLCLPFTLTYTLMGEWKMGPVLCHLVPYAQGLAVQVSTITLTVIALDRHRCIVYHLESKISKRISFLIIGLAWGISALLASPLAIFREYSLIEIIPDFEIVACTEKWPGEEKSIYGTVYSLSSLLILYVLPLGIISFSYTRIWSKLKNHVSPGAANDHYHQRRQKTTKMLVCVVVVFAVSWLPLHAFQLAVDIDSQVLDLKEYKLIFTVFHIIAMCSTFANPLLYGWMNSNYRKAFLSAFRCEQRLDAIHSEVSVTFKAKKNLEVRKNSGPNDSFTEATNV
NPY Y2 blocker = NPY-Y2 receptor antagonists, primary screen, cell-based; NPY-Y2 expressing cells, antagonist mode; 140,000 compounds, 0.99% hits; Neuropeptide Y receptor type 2 (Homo sapiens), P49146; inhibition, % at 2.7 µM;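 also: 0% = vehicle with agonist challenge and 100% = reference antagonist with challenge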
RAM network inh = inhibitors of the yeast RAM network, primary screen, dse1pr::URA3 reporter, 5-FOA selection | AID 868, 2007 | 190,000 compounds, 1.8% hits | inhibition, % at 50 µM | S. cerevisiae dse1pr::URA3 reporter, 5-FOA growth OD615, 2 d; analog-sensitive cbk1-as2 kinase mutant strain;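 active = inhibition above a set limit, 3 SD over mean compound inhibition, cut at about 8.4% in these data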;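 also: 0% = DMSO-only wells with no growth and 100% = 10 µM 1-NA-PP1 full growth; inhibition rescues growth on 5-FOA so higher OD means more RAM inhibition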
NPY-Y1 PAM-ag = NPY-Y1 receptor potentiators or agonists, primary screen, cell-based | Neuropeptide Y receptor type 1 (Homo sapiens), P25929 | NPY-Y1 expressing cells, potentiator/agonist activation | activation, % at 3.6 µM | 220,000 compounds, 0.37% hits | AID 1304, 2008; in the data active = activation above about 33%, passing the limit was not always enough;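 also: cells stimulated with NPY at EC10 then isoproterenol at EC100; 0% = low agonist plus stimulus and 100% = saturating agonist plus stimulus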
NPY Y1 blocker = NPY-Y1 receptor antagonists, primary screen, cell-based | inhibition, % at 3.6 µM | HEK293-CNG Y1 cells, membrane potential fluorescence; NPY at EC95, then isoproterenol | AID 1040, 2008 | 200,000 compounds, 1% hits;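 active = inhibition above the campaign mean inhibition of all tested compounds plus 3 SD, cut at about 20% in these data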;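 also: 0% = DMSO wells given NPY plus isoproterenol and 100% = isoproterenol alone without NPY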
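System: HEK293 cells with Y1 receptor plus CNG channel / Probe or stimulus: NPY 25 nM then isoproterenol 1 µM plus Ro 20-1724 25 µM / Compound: one concentration, 3.6 µM, in 0.4% DMSO / Schedule: compound incubation 1 h at room temperature, readout 45 min post-stimulation / Measured by: membrane potential fluorescence / Read-out: % inhibition of NPY effect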
INS promoter inh = inhibitors of insulin promoter-driven GFP, primary screen, imaging, TRM-6 cells, eGFP reporter, cell count; reporter expression induced with tamoxifen; inhibition, % at 2 µM; 130,000 compounds, 0.9% hits; AID 1273, 2008;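 active = inhibition above the mean plus 3 SD, with well images judged a real hit on visual review, cut at about 60% in these data, passing the limit was not always enough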
NPY-Y1 ant conf = NPY-Y1 receptor antagonists, retest of hits, confirmation, HEK293-CNG cells, membrane potential fluorescence, triplicate; shares compounds with NPY Y1 blocker; cAMP; NPY challenge against isoproterenol-raised cAMP; inhibition, % at 3.6 µM; 1,200 compounds, 21% hits; in the data active = inhibition above about 20%;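 also: 0% = vehicle with agonist plus stimulus and 100% = stimulus alone without agonist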
NPY-Y2 antag ct = NPY-Y2 receptor antagonists, selectivity check, confirmation, counter-screen for NPY-Y1 antagonist project, HEK293-CNG cells, membrane potential fluorescence, triplicate; AID 1255, 2008; inhibition, % at 3.6 µM; shares compounds with NPY Y1 blocker; antagonism; cells given NPY, then isoproterenol; 1,200 compounds, 28% hits;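 also: 0% = DMSO with agonist challenge and 100% = reference antagonist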
* marks the source's active call; other numbers are inactive results; x = no result given. Rule as the data show it, unless noted: active = inhibition above about 17%; inactive = the rest.

SMILES | NPY2 pot ag | NPY Y2 blocker | RAM network inh | NPY-Y1 PAM-ag | NPY Y1 blocker | INS promoter inh | NPY-Y1 ant conf | NPY-Y2 antag ct
O=C(Nc1ccccc1N1CCN(c2ccccc2)CC1)c1ccccc1 | -31 | x | 2 | -32 | 41* | x | 34* | 20*
O=C(Nc1ccc2nc(-c3ccc(Br)o3)[nH]c2c1)c1cccs1 | -19 | 6 | 0 | -14 | 21* | x | 2 | 8
COc1c(Cl)cc(Cl)cc1CNCCNCC(C)O (stereo not given) | -13 | 4 | 0 | 1 | 1 | x | x | x
CCN(NC(=O)C(O)(c1ccccc1)c1ccccc1)C(=O)c1ccccc1 | -8 | 8 | 0 | 3 | 6 | x | x | x
COc1cc(/C=N\Nc2nc3ccccc3[nH]2)cc(OC)c1OC | -5 | 1 | 0 | -20 | 2 | x | x | x
Cc1ccccc1NC1=C(Cl)C(=O)N(C2CCCCC2)C1=O | 7 | 3 | 1 | -14 | 22* | -55 | 7 | 1
O=Cc1cc2ccccc2nc1SCc1ccc(Cl)cc1 | -13 | 2 | 7 | 9 | 26* | 50 | -5 | 7
COC(=O)c1cc(OC)c(OC)cc1NC(=O)c1ccc(OC)c(OC)c1 | -1 | -3 | 1 | -9 | 5 | 3 | x | x
COc1cccc(C2=NN(C(=O)c3ccc(C)o3)C(O)(C(F)(F)F)C2)c1 (stereo not given) | 0 | x | 1 | -15 | 31* | 0 | 12 | 15
Cc1cc(N2CCN(c3ccc(F)cc3)CC2)nc(-c2ccccc2)n1 | -6 | 3 | 1 | -42 | 21* | 17 | 3 | 6
O=C(O)c1ccc(CS(=O)(=O)c2cccc(C(F)(F)F)c2)o1 | -5 | -1 | 0 | 2 | 1 | x | x | x
Cc1ccccc1NC(=O)c1sc2nc3c(c(-c4ccco4)c2c1N)CCCC3 | -1 | 2 | 5 | -8 | 24* | x | 2 | 4
Cc1nc(C(=O)Nc2cccc(Cl)c2Cl)nn1-c1cc(OC(C)C)c(Cl)cc1Cl | 0 | 10 | 5 | -137 | 20* | 10 | 14 | 26*
O=C(CNC(=O)c1ccc(F)cc1)Nc1ccccc1C(F)(F)F | -3 | x | x | -5 | x | x | x | x
N#Cc1cc(-c2ccccc2)cnc1Sc1ccc(Cl)cc1 | -5 | 4 | 8 | -4 | -2 | x | x | x
COC(=O)c1[nH]c2c(c1C)C(=O)CCC2 | 4 | 0 | 0 | -5 | 31* | x | -4 | 2
CC(C)OCCCNC(=O)c1c(N)n(/N=C/c2cccs2)c2nc3ccccc3nc12 | 10 | 9 | 11* | 14 | 25* | -13 | 17 | 16
N#Cc1ccsc1NC(=O)CSc1nnc(-c2ccccc2)o1 | -12 | 2 | -1 | -14 | -5 | 56 | x | x
N[C@@H](CO)c1nnc([C@H](CC(=O)O)NC(=O)C2CCNCC2)o1 | -1 | x | 0 | 8 | -2 | x | x | x
CCOC(=O)C1(Cc2cccc(OC)c2)CCN(Cc2cccn2-c2ccccn2)CC1 | -30 | x | 0 | -30 | 29* | x | 17 | 16
CCOC(=O)c1ccccc1NC(=O)CN(c1ccccc1)S(=O)(=O)N(C)C | 13 | 1 | 3 | 4 | -2 | -62 | x | x
CCOC(=O)c1ccccc1NC(=O)c1ccccc1SC | -18 | 3 | 1 | -46 | 24* | -58 | 7 | 4
N#CCSc1nc2ccccc2c(=O)n1CCC(=O)NC1CCCCC1 | -18 | 0 | 4 | -13 | -5 | x | x | x
Cc1ccc(-n2cc(CNCCn3nc(C)cc3C)c(-c3ccc(F)cc3)n2)cc1 | -7 | x | -1 | -19 | 26* | x | 27* | 14
CO/N=C/c1ccc(N2CCOCC2)c([N+](=O)[O-])c1 | 5 | x | 1 | 1 | -1 | 40 | x | x
SMILES | NPY2 pot ag | NPY Y2 blocker | RAM network inh | NPY-Y1 PAM-ag | NPY Y1 blocker | INS promoter inh | NPY-Y1 ant conf | NPY-Y2 antag ct
CCOc1ccc(-c2nc(CSCC(=O)NC3CCCc4ccccc43)c(C)o2)cc1 (stereo not given) | -1 | 7 | 1 | 1 | -3 | -3 | x | x
COc1ccc(C(=O)C2CCCN(Cc3cccn3-c3ccccn3)C2)cc1F (stereo not given) | 45* | x | 2 | 55* | 22* | x | 14 | -1
C/C(=N\NC(=O)c1cccnc1)c1nnn(-c2nonc2N)c1C | 15 | x | 1 | 15 | -1 | -8 | x | x
COc1ccc(CC(=O)NNC(=O)COc2ccc3ccccc3c2)cc1 | -10 | 8 | 4 | 1 | 10 | x | x | x
COc1ccc(CCNC(=O)c2ccc(-c3cccc([N+](=O)[O-])c3)o2)cc1OC | -10 | x | 2 | -1 | 15 | 31 | x | x
C/C=C/Cn1c(SCc2ccc(Cl)cc2)nc2c1c(=O)[nH]c(=O)n2C | -75 | 4 | 6 | -90 | 17 | x | x | x
O=S(=O)(c1ccc(OCC(O)CNC23CC4CC(CC(C4)C2)C3)c(Cl)c1)N1CCOCC1 (stereo not given) | 9 | x | 3 | -2 | 0 | x | x | x
Cc1ccc(CSc2ncnc3ccccc23)cc1 | -7 | x | 0 | -15 | 17 | -11 | x | x
CN(C)Cc1ccc(F)cc1Sc1ccc(Cl)cc1Cl | -21 | 11 | 1 | -68 | 22* | -31 | 11 | 17
CC(Nc1nc(N2CCNCC2)nc2ccccc12)c1ccccc1 (stereo not given) | -6 | x | -1 | -4 | 25* | 27 | 28* | 35*
O=C(c1ccc(CSc2ccccc2)cc1)N1CCN(c2ccccc2)CC1 | -7 | x | 7 | -26 | 9 | 35 | x | x
Cc1cc(S(=O)(=O)N2CCN(c3c(C)cccc3C)CC2)ccc1F | -13 | 14 | 10* | -50 | 21* | 16 | 9 | 12
CS(=O)(=O)N(CC(=O)NCCSCc1c(F)cccc1Cl)c1ccc2c(c1)OCO2 | -3 | 6 | 2 | 5 | 4 | -41 | x | x
Cc1ccc(CNC(=O)c2ccc(NS(=O)(=O)c3c(C)noc3C)cc2)cc1 | -3 | 10 | 0 | -7 | 28* | x | 11 | 10
CCOC(=O)c1c(CSc2ccc(C)cc2)n(C)c2cc(Br)c(O)c(CN(C)C)c12 | -100 | x | 1 | -78 | 75* | x | 60* | 72*
COc1cc(NC(=O)Cn2nnc(-c3ccccc3N)n2)cc(OC)c1 | 8 | 1 | 5 | 2 | -2 | 3 | x | x
CCOC(=O)C1(CCOc2ccccc2)CCN(Cc2cccn2-c2ncccn2)CC1 | -25 | x | 2 | -10 | 25* | x | 11 | 12
COc1ccccc1-n1nnnc1SCc1ccccc1 | 4 | 4 | 0 | -20 | 1 | 19 | x | x
Cc1cn(S(=O)(=O)c2ccc(Br)c3ccccc23)cn1 | -29 | 7 | 2 | -22 | 27* | x | 10 | 7

Source: PubChem BioAssay
